Activity calls are given as the source filed them. No cut-off for these calls is given here.
Legend:
[1] = biological target: Phosphatidylinositol 4-kinase alpha (Homo sapiens, UniProt P42356); assay: Inhibition of PIK4CA in human HeLa cells lysate pre incubated for 15 mins followed by ATP acyl phosphate probe addition and measured after 10 mins by LC-MS/MS analysis; assay type: subcellular
Wee1-like protein kinase = Wee1-like protein kinase (Homo sapiens, UniProt P30291); assay: Inhibition of Wee1 in human HeLa cells lysate pre incubated for 15 mins followed by ATP acyl phosphate probe addition and measured after 10 mins by LC-MS/MS analysis; assay type: subcellular
Ephrin type-B receptor 4 = Ephrin type-B receptor 4 (Homo sapiens, UniProt P54760); assay: Inhibition of EphB4 in human HeLa cells lysate pre incubated for 15 mins followed by ADP acyl phosphate probe addition and measured after 10 mins by LC-MS/MS analysis; assay type: subcellular
[2] = biological target: Mitogen-activated protein kinase kinase kinase kinase 2 (Homo sapiens, UniProt Q12851); assay: Inhibition of GCK in human HeLa cells lysate pre incubated for 15 mins followed by ADP acyl phosphate probe addition and measured after 10 mins by LC-MS/MS analysis; assay type: subcellular
[3] = biological target: Serine/threonine-protein kinase 24 (Homo sapiens, UniProt Q9Y6E0); assay: Inhibition of MST3 in human HeLa cells lysate pre incubated for 15 mins followed by ADP acyl phosphate probe addition and measured after 10 mins by LC-MS/MS analysis; assay type: subcellular
[4] = biological target: Macrophage-stimulating protein receptor (Homo sapiens, UniProt Q04912); assay: Inhibition of RON in human HeLa cells lysate at 10 uM pre incubated for 15 mins followed by ADP acyl phosphate probe addition and measured after 10 mins by LC-MS/MS analysis relative to control; assay type: subcellular; details: time 25.0 min
[5] = Inhibition of HGK/MINK/TNIK in human HeLa cells lysate at 10 uM pre incubated for 15 mins followed by ADP acyl phosphate probe addition and measured after 10 mins by LC-MS/MS analysis relative to control; details: 25 min, condition cancer
[6] = biological target: Cyclin-dependent kinase 2 (Homo sapiens, UniProt P24941); assay: Inhibition of CDK2 in human HeLa cells lysate at 50 uM pre incubated for 15 mins followed by ATP acyl phosphate probe addition and measured after 10 mins by LC-MS/MS analysis relative to control; assay type: subcellular; details: time 25.0 min
Summary of the method: (§1)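 KiNativ profiling in HeLa lysate (5 mg/mL total protein). Lysate incubated 15 min with inhibitor at 50, 10, 2, 0.8 or 0 μM. ATP or ADP acylphosphate probe then added (5 μM final) and reacted 10 min. Reaction stopped with urea and analysed by targeted MS, using up to four fragment ions per kinase peptide-probe conjugate. % inhibition taken against untreated lysate. Run in duplicate.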

[7] = biological target: Tyrosine-protein kinase Fer (Homo sapiens, UniProt P16591); assay: Inhibition of FER in human HeLa cells lysate at 10 uM pre incubated for 15 mins followed by ATP acyl phosphate probe addition and measured after 10 mins by LC-MS/MS analysis relative to control; assay type: subcellular; details: time 25.0 min
[8] = biological target: Ribosomal protein S6 kinase beta-1 (Homo sapiens, UniProt P23443); assay: Inhibition of P70S6K in human HeLa cells lysate at 10 uM pre incubated for 15 mins followed by ATP acyl phosphate probe addition and measured after 10 mins by LC-MS/MS analysis relative to control; assay type: subcellular; details: time 25.0 min
SRSF protein kinase 1 = SRSF protein kinase 1 (Homo sapiens, UniProt Q96SB4); assay: Inhibition of SRPK1 in human HeLa cells lysate at 10 uM pre incubated for 15 mins followed by ATP acyl phosphate probe addition and measured after 10 mins by LC-MS/MS analysis relative to control; assay type: subcellular; details: time 25.0 min
[9] = biological target: T1, Serine/threonine-protein kinase A-Raf (Homo sapiens) (UniProt P10398); assay: Inhibition of ARAF in human HeLa cells lysate at 2 uM pre incubated for 15 mins followed by ATP acyl phosphate probe addition and measured after 10 mins by LC-MS/MS analysis relative to control; assay type: subcellular; details: time 25.0 min
T1 sequence (whole entry): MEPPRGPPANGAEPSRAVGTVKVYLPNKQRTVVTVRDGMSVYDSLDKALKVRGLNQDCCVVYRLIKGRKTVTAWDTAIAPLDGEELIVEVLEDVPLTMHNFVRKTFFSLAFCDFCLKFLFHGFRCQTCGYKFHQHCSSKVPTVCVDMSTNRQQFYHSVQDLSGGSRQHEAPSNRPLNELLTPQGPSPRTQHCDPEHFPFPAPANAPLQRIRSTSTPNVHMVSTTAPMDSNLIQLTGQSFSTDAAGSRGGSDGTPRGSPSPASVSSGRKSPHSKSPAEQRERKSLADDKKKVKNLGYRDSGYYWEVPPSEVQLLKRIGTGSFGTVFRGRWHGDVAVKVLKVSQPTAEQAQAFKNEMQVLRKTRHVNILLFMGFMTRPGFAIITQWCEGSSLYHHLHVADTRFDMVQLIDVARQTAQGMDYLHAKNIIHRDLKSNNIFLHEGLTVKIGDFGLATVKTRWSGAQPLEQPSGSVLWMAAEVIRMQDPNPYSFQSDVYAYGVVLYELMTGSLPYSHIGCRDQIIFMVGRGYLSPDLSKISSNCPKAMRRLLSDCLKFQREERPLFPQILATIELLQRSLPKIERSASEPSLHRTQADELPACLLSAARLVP
Summary of the method: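 KiNativ-type profiling in HeLa lysate (5 mg/mL total protein). Lysate preincubated 15 min with inhibitor at 50, 10, 2, 0.8 or 0 μM, then ATP or ADP acylphosphate probe added (5 μM final) for 10 min. Reaction stopped with urea and analysed by targeted MS, using up to four fragment ions per kinase peptide-probe conjugate. % inhibition calculated against untreated lysate. Duplicate reactions.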

[10] = biological target: T2, Serine/threonine-protein kinase Chk1 (Homo sapiens) (UniProt O14757); assay: Inhibition of CHK1 K2 site in human HeLa cells lysate at 2 uM pre incubated for 15 mins followed by ATP acyl phosphate probe addition and measured after 10 mins by LC-MS/MS analysis relative to control; assay type: subcellular; details: time 25.0 min; summary of the method: as §1
T2 sequence (whole entry): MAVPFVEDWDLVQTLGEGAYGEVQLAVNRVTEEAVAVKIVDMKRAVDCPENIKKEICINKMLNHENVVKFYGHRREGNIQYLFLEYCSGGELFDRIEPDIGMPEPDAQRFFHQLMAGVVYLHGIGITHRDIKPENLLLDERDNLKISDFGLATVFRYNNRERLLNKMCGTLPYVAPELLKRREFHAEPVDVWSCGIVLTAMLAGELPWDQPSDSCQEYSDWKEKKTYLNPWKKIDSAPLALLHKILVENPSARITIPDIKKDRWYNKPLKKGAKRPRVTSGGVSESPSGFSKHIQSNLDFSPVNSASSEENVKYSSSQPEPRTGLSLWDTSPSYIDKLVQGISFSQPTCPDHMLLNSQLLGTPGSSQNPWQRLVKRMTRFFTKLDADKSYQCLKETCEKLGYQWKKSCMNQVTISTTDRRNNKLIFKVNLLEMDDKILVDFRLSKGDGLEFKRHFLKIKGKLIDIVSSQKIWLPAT

[11] = Plasma concentration in C57Bl/6 mouse at 50 mg/kg, ip administered for 13 day and measured 8 hr post last dose by LC-MS/MS analysis; assay type: ADME, organism-based
HeLa = assay: Antitumor activity against human HeLa cells xenografted in NOD/SCID mouse assessed as decrease in BrdU incorporation in cell nuclei in tumor at 50 mg/kg, ip by fluorescence microscopic analysis; assay type: functional, organism-based
Summary of the method: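 HeLa or LL/2 tumor sections from treated and control xenograft mice were stained with anti-BrdU antibody and DAPI and imaged by fluorescence microscopy. n = 6 mice, 9 slices.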

Chain of Macrophage-stimulating protein receptor (Q04912 25-304 limits assumed): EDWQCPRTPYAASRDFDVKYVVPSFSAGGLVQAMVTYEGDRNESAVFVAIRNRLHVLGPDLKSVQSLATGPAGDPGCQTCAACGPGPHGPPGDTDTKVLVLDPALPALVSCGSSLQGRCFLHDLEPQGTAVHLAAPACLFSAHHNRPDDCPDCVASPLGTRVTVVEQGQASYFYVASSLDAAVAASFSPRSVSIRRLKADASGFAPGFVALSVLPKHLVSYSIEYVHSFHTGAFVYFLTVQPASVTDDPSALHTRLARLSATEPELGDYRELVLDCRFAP
Chain of Macrophage-stimulating protein receptor (Q04912 310-1400 limits assumed): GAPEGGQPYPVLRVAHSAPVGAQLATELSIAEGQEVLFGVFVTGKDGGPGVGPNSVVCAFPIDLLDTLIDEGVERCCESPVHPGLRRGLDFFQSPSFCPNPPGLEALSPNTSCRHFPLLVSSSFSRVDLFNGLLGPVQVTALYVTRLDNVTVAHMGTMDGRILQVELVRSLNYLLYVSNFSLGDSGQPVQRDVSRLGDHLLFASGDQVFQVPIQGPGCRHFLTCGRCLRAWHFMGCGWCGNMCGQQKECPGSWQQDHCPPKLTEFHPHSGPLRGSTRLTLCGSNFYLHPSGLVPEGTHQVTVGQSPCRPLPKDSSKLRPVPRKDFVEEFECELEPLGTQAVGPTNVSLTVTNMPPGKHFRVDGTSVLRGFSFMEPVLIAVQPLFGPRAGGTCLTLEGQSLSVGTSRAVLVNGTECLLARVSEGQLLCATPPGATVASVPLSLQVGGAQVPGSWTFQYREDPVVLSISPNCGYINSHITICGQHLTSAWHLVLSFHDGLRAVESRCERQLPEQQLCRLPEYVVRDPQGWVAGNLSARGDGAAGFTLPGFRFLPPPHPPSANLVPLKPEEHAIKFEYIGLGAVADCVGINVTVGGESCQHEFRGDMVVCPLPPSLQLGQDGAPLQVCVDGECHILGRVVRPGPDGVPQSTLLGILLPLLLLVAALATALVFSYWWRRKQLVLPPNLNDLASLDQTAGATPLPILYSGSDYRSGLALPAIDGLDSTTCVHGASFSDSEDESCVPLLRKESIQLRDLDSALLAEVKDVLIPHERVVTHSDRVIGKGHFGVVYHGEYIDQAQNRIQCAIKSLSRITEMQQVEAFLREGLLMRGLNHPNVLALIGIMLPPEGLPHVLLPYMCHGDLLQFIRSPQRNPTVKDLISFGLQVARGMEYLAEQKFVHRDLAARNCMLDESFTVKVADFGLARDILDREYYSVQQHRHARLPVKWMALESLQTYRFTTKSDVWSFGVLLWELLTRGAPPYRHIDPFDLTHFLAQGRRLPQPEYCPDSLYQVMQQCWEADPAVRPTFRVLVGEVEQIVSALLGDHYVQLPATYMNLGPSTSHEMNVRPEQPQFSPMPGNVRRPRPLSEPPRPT
Chain of Tyrosine-protein kinase Fer (P16591 whole entry, looked up): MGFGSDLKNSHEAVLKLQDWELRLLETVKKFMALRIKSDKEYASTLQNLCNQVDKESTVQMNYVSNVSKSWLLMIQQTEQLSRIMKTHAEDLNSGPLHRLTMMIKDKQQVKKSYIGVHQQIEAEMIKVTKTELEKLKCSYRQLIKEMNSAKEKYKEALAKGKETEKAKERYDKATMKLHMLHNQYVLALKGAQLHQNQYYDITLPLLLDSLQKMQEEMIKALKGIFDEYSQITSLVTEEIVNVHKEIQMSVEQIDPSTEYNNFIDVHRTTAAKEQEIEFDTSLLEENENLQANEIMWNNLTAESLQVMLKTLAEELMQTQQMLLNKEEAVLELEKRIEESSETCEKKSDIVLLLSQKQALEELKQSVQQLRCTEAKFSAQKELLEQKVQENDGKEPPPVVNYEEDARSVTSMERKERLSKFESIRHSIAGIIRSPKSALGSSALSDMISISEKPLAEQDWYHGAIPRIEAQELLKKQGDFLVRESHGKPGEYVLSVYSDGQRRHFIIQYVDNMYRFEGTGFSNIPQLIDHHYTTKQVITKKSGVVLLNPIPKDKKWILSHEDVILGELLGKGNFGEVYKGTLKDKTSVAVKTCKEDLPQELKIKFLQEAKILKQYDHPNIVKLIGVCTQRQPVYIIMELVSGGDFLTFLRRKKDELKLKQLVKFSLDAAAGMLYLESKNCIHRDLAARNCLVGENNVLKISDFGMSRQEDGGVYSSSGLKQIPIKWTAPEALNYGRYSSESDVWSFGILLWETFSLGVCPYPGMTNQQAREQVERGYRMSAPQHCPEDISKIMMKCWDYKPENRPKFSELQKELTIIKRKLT
Chain of Wee1-like protein kinase (P30291 whole entry): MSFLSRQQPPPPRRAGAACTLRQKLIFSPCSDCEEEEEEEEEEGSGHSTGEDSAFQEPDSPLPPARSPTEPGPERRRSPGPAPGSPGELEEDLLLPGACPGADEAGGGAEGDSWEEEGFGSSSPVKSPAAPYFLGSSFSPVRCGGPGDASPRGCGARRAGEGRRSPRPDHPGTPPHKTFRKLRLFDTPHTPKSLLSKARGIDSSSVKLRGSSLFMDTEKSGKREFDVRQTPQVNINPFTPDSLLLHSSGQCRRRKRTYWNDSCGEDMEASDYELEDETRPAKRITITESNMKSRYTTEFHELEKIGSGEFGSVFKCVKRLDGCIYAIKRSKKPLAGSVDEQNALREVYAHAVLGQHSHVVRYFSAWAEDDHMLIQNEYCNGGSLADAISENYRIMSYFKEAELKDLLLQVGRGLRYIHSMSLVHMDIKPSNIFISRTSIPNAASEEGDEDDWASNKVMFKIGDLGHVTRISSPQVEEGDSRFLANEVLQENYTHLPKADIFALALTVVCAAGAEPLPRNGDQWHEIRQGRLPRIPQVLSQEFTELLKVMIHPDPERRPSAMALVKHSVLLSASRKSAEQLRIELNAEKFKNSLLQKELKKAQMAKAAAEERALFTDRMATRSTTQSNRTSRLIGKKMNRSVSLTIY
Chain of Ribosomal protein S6 kinase beta-1 (P23443 whole entry, looked up): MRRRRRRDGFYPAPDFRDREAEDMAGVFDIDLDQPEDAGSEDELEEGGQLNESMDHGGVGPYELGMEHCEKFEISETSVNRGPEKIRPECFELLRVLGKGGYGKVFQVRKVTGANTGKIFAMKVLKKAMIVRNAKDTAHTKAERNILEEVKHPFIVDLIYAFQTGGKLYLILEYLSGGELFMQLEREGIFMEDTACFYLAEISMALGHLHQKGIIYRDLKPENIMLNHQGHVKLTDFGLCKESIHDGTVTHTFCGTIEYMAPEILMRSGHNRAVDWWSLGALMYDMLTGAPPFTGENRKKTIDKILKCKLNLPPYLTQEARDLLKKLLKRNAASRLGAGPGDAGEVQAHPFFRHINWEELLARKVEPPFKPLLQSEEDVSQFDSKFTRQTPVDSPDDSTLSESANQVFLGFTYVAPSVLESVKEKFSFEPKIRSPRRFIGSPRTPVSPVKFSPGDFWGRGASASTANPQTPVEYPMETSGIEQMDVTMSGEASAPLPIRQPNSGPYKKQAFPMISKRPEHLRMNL
Chain of Ephrin type-B receptor 4 (P54760 whole entry): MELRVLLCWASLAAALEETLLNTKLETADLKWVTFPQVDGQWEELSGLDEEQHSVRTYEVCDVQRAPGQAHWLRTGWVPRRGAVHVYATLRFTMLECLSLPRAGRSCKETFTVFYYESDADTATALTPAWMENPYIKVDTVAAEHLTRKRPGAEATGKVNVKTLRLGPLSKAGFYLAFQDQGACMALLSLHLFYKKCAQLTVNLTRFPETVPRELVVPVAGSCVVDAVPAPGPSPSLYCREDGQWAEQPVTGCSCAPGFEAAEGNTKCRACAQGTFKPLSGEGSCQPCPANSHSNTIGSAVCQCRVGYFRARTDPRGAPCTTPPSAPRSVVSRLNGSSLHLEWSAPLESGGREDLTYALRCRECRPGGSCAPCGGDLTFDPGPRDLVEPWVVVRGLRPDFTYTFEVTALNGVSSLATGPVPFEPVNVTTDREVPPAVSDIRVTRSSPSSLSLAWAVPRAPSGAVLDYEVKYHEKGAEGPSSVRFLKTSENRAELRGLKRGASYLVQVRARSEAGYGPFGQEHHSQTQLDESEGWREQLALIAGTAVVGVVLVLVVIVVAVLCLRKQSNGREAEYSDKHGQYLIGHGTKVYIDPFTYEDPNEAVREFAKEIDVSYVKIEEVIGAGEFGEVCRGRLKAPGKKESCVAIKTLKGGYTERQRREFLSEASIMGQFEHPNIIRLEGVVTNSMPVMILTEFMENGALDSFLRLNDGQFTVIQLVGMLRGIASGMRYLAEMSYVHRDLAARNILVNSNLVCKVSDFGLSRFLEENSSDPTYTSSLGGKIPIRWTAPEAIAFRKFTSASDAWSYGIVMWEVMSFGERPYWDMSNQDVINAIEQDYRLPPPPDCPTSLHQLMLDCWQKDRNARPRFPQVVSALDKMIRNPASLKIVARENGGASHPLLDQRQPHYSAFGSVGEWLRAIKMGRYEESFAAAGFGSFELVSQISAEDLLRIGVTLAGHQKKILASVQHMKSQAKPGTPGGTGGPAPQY
Chain of Serine/threonine-protein kinase 24 (Q9Y6E0 whole entry): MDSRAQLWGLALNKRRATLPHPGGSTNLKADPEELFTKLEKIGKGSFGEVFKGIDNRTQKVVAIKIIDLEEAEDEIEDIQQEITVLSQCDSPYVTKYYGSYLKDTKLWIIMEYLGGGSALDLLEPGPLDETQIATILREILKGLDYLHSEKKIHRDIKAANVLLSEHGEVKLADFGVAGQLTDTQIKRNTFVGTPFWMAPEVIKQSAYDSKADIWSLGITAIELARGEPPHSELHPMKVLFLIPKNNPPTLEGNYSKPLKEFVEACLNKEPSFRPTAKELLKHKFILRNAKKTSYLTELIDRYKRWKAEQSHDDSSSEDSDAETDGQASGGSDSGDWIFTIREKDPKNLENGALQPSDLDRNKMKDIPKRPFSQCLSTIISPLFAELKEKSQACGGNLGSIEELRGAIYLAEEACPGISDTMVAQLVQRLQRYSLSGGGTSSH

CCOc1cc(N2CCC(O)CC2)ccc1Nc1ncc2c(n1)N(C)c1ccccc1C(=O)N2C
IC50 [1]: 36 µM | IC50 (Wee1-like protein kinase): > 50 µM | IC50 (Ephrin type-B receptor 4): > 50 µM | IC50 [2]: > 50 µM | IC50 [3]: > 50 µM | inhibition [4]: 24.9% | inhibition at 10 µM [5]: -25.3% | inhibition [6]: -1.9% | inhibition [7]: 0% | inhibition [8]: -9.6% | inhibition (SRSF protein kinase 1): 1.3% | inhibition [9]: 3.3% | inhibition [10]: -2% | concentration at 312 h [11]: 11.1 µM | Activity (HeLa): Active

Source: ChEMBL document CHEMBL5661979, “Pharmacological inhibition of BMK1 suppresses tumor growth through promyelocytic leukemia protein” (Cancer Cell, 2010)
